According to ChEMBL document CHEMBL1255376, “Comparative surveillance study of telavancin activity against recently collected gram-positive clinical isolates from across the United States” (2008):
Values after ≈ are worked out from the molar mass of the structure shown.

Experiments:
Format in all cases: functional
Staphylococcus capitis = assay: Antibacterial activity against daptomycin-nonsusceptible Staphylococcus capitis isolate 1285355 by broth microdilution method
Outline: (§1)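 MIC by CLSI broth microdilution in frozen microtiter trays holding serial dilutions of each agent, prepared from standard laboratory powders. E. faecalis ATCC 29212 and ATCC 51299, S. aureus ATCC 29213 and S. pneumoniae ATCC 49619 run in parallel as quality-control strains. Comparator susceptibility interpreted with CLSI breakpoints.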

Enterococcus faecalis [1] = assay: Antibacterial activity against vancomycin- and teichoplanin-nonsusceptible Enterococcus faecalis clinical isolate by broth microdilution method
Outline: (§2)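 MICs by CLSI broth microdilution in frozen trays pre-loaded with serial dilutions of each agent. Quality-control strains run in parallel: E. faecalis ATCC 29212 and ATCC 51299, S. aureus ATCC 29213, S. pneumoniae ATCC 49619. Comparator susceptibility categories follow CLSI breakpoints. Methicillin resistance in staphylococci assigned from the oxacillin MIC.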

Staphylococcus simulans [2] = assay: Antibacterial activity against methicillin-resistant coagulase-negative Staphylococcus simulans clinical isolate by broth microdilution method; outline: as §2
Streptococcus sanguinis = assay: Antibacterial activity against Streptococcus sanguinis clinical isolate by broth microdilution method; outline: as §1
[3] = Antibacterial activity against Streptococcus sp. Group G clinical isolate by broth microdilution method; outline: as §1
Enterococcus faecium [4] = assay: Antibacterial activity against vancomycin-resistant and teichoplanin-susceptible Enterococcus faecium clinical isolate by broth microdilution method; outline: as §2
Enterococcus faecium [5] = assay: Antibacterial activity against vancomycin-susceptible Enterococcus faecium clinical isolate by broth microdilution method; outline: as §1
[6] = test system: Staphylococcus saprophyticus; assay: Antibacterial activity against methicillin-resistant coagulase-negative Staphylococcus saprophyticus clinical isolate by broth microdilution method; outline: as §2
[7] = test system: Staphylococcus epidermidis; assay: Antibacterial activity against methicillin-susceptible coagulase-negative Staphylococcus epidermidis clinical isolate by broth microdilution method; outline: as §2
Streptococcus pyogenes = assay: Antibacterial activity against Streptococcus pyogenes clinical isolate by broth microdilution method; outline: as §1
[8] = test system: Staphylococcus saprophyticus; assay: Antibacterial activity against methicillin-susceptible coagulase-negative Staphylococcus saprophyticus clinical isolate by broth microdilution method; outline: as §2
Staphylococcus xylosus = assay: Antibacterial activity against methicillin-resistant coagulase-negative Staphylococcus xylosus clinical isolate by broth microdilution method; outline: as §2
Staphylococcus simulans [9] = assay: Antibacterial activity against methicillin-susceptible coagulase-negative Staphylococcus simulans clinical isolate by broth microdilution method; outline: as §2
Staphylococcus cohnii [10] = assay: Antibacterial activity against methicillin-susceptible coagulase-negative Staphylococcus cohnii clinical isolate by broth microdilution method; outline: as §2
Enterococcus faecalis [11] = assay: Antibacterial activity against vancomycin-resistant and teichoplanin-susceptible Enterococcus faecalis clinical isolate by broth microdilution method; outline: as §2
Streptococcus sp. = assay: Antibacterial activity against Streptococcus sp. clinical isolate by broth microdilution method
Outline: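 MIC by CLSI broth microdilution in frozen microtiter trays holding serial dilutions of each agent, prepared from standard laboratory powders. Comparator susceptibility interpreted with CLSI breakpoints.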

Staphylococcus aureus = assay: Antibacterial activity against methicillin-susceptible Staphylococcus aureus clinical isolate by broth microdilution method; outline: as §2
Staphylococcus hominis = assay: Antibacterial activity against methicillin-resistant coagulase-negative Staphylococcus hominis clinical isolate by broth microdilution method; outline: as §2
Enterococcus faecalis [12] = assay: Antibacterial activity against vancomycin-susceptible Enterococcus faecalis clinical isolate by broth microdilution method; outline: as §2
Staphylococcus cohnii [13] = assay: Antibacterial activity against methicillin-resistant coagulase-negative Staphylococcus cohnii clinical isolate by broth microdilution method; outline: as §2
Staphylococcus = assay: Antibacterial activity against methicillin-resistant coagulase-negative unspeciated Staphylococcus clinical isolate by broth microdilution method; outline: as §2
[14] = test system: Staphylococcus epidermidis; assay: Antibacterial activity against methicillin-resistant coagulase-negative Staphylococcus epidermidis clinical isolate by broth microdilution method; outline: as §2
Staphylococcus warneri = assay: Antibacterial activity against methicillin-susceptible coagulase-negative Staphylococcus warneri clinical isolate by broth microdilution method; outline: as §2

Compound `CCCCCCCCCC(=O)N[C@@H](Cc1c[nH]c2ccccc12)C(=O)N[C@H](CC(N)=O)C(=O)N[C@@H](CC(=O)O)C(=O)N[C@@H]1C(=O)NCC(=O)N[C@@H](CCCN)C(=O)N[C@@H](CC(=O)O)C(=O)N[C@H](C)C(=O)N[C@@H](CC(=O)O)C(=O)NCC(=O)N[C@H](CO)C(=O)N[C@@H]([C@H](C)CC(=O)O)C(=O)N[C@@H](CC(=O)c2ccccc2N)C(=O)O[C@@H]1C` has an MIC (Staphylococcus capitis) of over 1 µg/mL, an MIC (Enterococcus faecalis [1]) of 0.5 µg/mL (≈ 0.309 µM) and an MIC50 (Enterococcus faecalis [1]) of 0.5 µg/mL (≈ 0.309 µM). It also gave an MIC90 (Enterococcus faecalis [1]) of 1 µg/mL (≈ 0.617 µM), an MIC50 (Staphylococcus simulans [2]) of 0.5 µg/mL (≈ 0.309 µM) and an MIC90 (Staphylococcus simulans [2]) of 1 µg/mL (≈ 0.617 µM). It also gave an MIC50 (Streptococcus sanguinis) of 0.25 µg/mL (≈ 0.154 µM), an MIC90 (Streptococcus sanguinis) of 1 µg/mL (≈ 0.617 µM) and an MIC50 [3] of 0.06 µg/mL (≈ 0.037 µM). It also gave an MIC90 [3] of 0.25 µg/mL (≈ 0.154 µM), an MIC50 (Enterococcus faecium [4]) of 2 µg/mL (≈ 1.23 µM) and an MIC90 (Enterococcus faecium [4]) of 4 µg/mL (≈ 2.47 µM). The MIC50 (Enterococcus faecium [5]) was 2 µg/mL (≈ 1.23 µM), the MIC90 (Enterococcus faecium [5]) was 4 µg/mL (≈ 2.47 µM) and the MIC50 [6] was 0.5 µg/mL (≈ 0.309 µM). For the same compound, the MIC90 [6] was 1 µg/mL (≈ 0.617 µM), the MIC50 [7] was 0.5 µg/mL (≈ 0.309 µM) and the MIC90 [7] was 1 µg/mL (≈ 0.617 µM). The MIC50 (Streptococcus pyogenes) was 0.06 µg/mL (≈ 0.037 µM), the MIC90 (Streptococcus pyogenes) was 0.06 µg/mL (≈ 0.037 µM) and the MIC50 [8] was 0.5 µg/mL (≈ 0.309 µM). It also gave an MIC90 [8] of 1 µg/mL (≈ 0.617 µM), an MIC50 (Staphylococcus xylosus) of 0.5 µg/mL (≈ 0.309 µM) and an MIC90 (Staphylococcus xylosus) of 1 µg/mL (≈ 0.617 µM). The MIC50 (Staphylococcus simulans [9]) was 0.5 µg/mL (≈ 0.309 µM), the MIC90 (Staphylococcus simulans [9]) was 1 µg/mL (≈ 0.617 µM) and the MIC50 (Staphylococcus cohnii [10]) was 0.5 µg/mL (≈ 0.309 µM). For the same compound, the MIC90 (Staphylococcus cohnii [10]) was 1 µg/mL (≈ 0.617 µM), the MIC (Enterococcus faecalis [11]) was 0.5 µg/mL (≈ 0.309 µM) and the MIC50 (Streptococcus sp.) was 0.25 µg/mL (≈ 0.154 µM). The MIC90 (Streptococcus sp.) was 1 µg/mL (≈ 0.617 µM), the MIC50 (Staphylococcus aureus) was 0.5 µg/mL (≈ 0.309 µM) and the MIC90 (Staphylococcus aureus) was 0.5 µg/mL (≈ 0.309 µM). The MIC50 (Staphylococcus hominis) was 0.5 µg/mL (≈ 0.309 µM), the MIC90 (Staphylococcus hominis) was 1 µg/mL (≈ 0.617 µM) and the MIC50 (Enterococcus faecalis [12]) was 1 µg/mL (≈ 0.617 µM). For the same compound, the MIC90 (Enterococcus faecalis [12]) was 1 µg/mL (≈ 0.617 µM), the MIC50 (Staphylococcus cohnii [13]) was 0.5 µg/mL (≈ 0.309 µM) and the MIC90 (Staphylococcus cohnii [13]) was 1 µg/mL (≈ 0.617 µM). The MIC50 (Staphylococcus) was 0.5 µg/mL (≈ 0.309 µM), the MIC90 (Staphylococcus) was 1 µg/mL (≈ 0.617 µM) and the MIC50 [14] was 0.5 µg/mL (≈ 0.309 µM). The MIC90 [14] was 1 µg/mL (≈ 0.617 µM), the MIC50 (Staphylococcus warneri) was 0.5 µg/mL (≈ 0.309 µM) and the MIC90 (Staphylococcus warneri) was 1 µg/mL (≈ 0.617 µM).
